High-throughput results (PubChem BioAssay)
Only some compounds are listed: those with a hit (about 3.8% of all), similar ones and a draw of the others.
Hep lipid drop: modulators of hepatic lipid droplet formation. AML12 mouse hepatocytes, oleate lipid droplets, BODIPY imaging. inhibition, % at 6.5 µM. hit rate 0.4% among 240,000;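 active = lipid droplet intensity inhibited by at least 50%, with more than 500 cells counted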
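Assay system: AML12 mouse liver cells | Compound dosing: One dose, 6.5 µM compound | Read-out basis: Droplet intensity reduction, % inhibition | Measured by: Fluorescence imaging, 20x objective, two fields per well | Schedule: Overnight treatment with compound plus oleate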
MrgX1 allo act: human MrgX1 positive allosteric modulation, primary screen. Q96LB2. MrgX1-HEK293, Fluo-4 calcium flux, FDSS; active compounds read high. B-score at 10 µM. hit rate 0.63% among 310,000;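 active = plate-corrected calcium response at least 3 library SD above typical, normal starting fluorescence, not activating the receptor alone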;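 also: compound read alongside a low EC10 to EC30 dose of BAM8-22 agonist; peak minus trough fluorescence over baseline measured at the second addition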
Target sequence (Q96LB2 whole entry, looked up): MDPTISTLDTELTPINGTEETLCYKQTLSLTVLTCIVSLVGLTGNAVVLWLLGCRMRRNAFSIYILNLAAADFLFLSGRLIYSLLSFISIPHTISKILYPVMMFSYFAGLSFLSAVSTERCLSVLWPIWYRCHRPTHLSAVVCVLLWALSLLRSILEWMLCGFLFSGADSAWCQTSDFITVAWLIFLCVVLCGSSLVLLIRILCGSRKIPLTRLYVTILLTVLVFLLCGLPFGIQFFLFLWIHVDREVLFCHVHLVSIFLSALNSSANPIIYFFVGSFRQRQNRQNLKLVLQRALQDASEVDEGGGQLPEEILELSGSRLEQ
RGS4 inh: inhibitors of human RGS4; HEK293 M3R/RGS4 inducible, Fluo-4 calcium flux; active compounds read high; triggered by carbachol at its EC20; hit rate 0.45% among 310,000; B-score at 10 µM;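 active = B-score, a plate-corrected calcium signal, over three deviations above library mean, with baseline fluorescence within five deviations of library mean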;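 also: RGS4 expression induced by doxycycline in cells with stable M3 receptor; B-score is computed from the integrated fluorescence ratio over baseline after carbachol; higher B-score means a larger calcium signal and so more RGS4 inhibition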
Target sequence (P49798 whole entry, looked up): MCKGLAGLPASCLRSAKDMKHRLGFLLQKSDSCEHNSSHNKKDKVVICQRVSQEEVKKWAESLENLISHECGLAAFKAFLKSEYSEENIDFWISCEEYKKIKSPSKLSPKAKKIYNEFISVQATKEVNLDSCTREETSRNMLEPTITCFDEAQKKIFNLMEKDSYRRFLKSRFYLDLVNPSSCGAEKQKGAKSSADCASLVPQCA
MrgX1 ag: activates human MrgX1 receptor signaling | Q96LB2 | MrgX1-HEK293 cells, Fluo-4 calcium fluorescence, agonist mode; active compounds read high | B-score at 10 µM | hit rate 0.44% among 310,000;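 active = calcium response B-score plate-corrected fluorescence ratio at least 3 library SD, with starting fluorescence B-score inside 5 SD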
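Test system: Stable human MrgX1 HEK293 cell line | Schedule: Overnight plating before 1 h dye loading | Read-out basis: Baseline-normalised fluorescence change ratio, B-scored | Detection: Kinetic calcium dye fluorescence, Fluo-4 NW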
MrgX1 antagonist: blocks BAM8-22 activation of human MrgX1 receptor. Q96LB2. MRGX1-HEK293 calcium flux, Fluo-4, BAM8-22 antagonism; active compounds read low. B-score at 10 µM. hit rate 1.3% among 310,000. AID 588676;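 active = calcium-response B-score plate-corrected more than 3 library SD below zero, starting fluorescence within 5 deviations, no agonist response on first addition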;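 also: peak minus trough fluorescence over baseline after final BAM8-22 challenge near maximal dose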
RGS4 pot: potentiators or activators of RGS4; HEK293 M3R/inducible RGS4, carbachol calcium flux Fluo4; active compounds read low; B-score at 10 µM; hit rate 0.92% among 310,000;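 active = B-score of the integrated calcium signal more than 4 SD below the library mean, with starting fluorescence not abnormally high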;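 also: negative B-score means reduced calcium response which marks RGS4 activation or potentiation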
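System – HEK293 FlpIn-TREx cells, stable M3R, doxycycline-inducible RGS4 · Reagent – ECmax carbachol challenge · Times – compound preincubation 20 min at room temperature before agonist · Technique – Fluo4 fluorescence kinetic imaging of calcium · Measure – B score of integrated Fluo4 ratio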
* hit, by the source's call; i = inactive; x = not tested or not shown.

SMILES	Hep lipid drop	MrgX1 allo act	RGS4 inh	MrgX1 ag	MrgX1 antagonist	RGS4 pot
COC(=O)CNc1cc(S(=O)(=O)N2CCCCC2)ccc1Oc1ccc(C(=O)OC)cc1	x	i	i	i	i	i
CC(=O)OCCCCCCCCCCC[N+]1(C)CCCCC1	0	i	i	i	i	-8.9*
CC[N+](CC)(CC)C/C(N)=N/O	x	i	i	i	-6.1*	i
COCC(C)NC(=O)CSc1nc2ccccc2n1CCc1ccccc1 (configuration not stated)	-26	i	i	28*	i	i
CN1CCN(/N=C/c2ccc(-c3ccc([N+](=O)[O-])cc3Cl)o2)CC1	-10	i	i	i	-4.6*	i
NC(=O)Cn1nc([N+](=O)[O-])nc1Oc1ccccc1F	-16	i	i	i	i	i
O=C(NC(=S)Nc1ccccc1N1CCCCC1)c1ccc(F)cc1Cl	3	i	i	i	i	-7*
Cc1cc(-c2ccccc2)nc2oc(C(=O)NN)c(N)c12	8	i	i	i	i	i
O=C(COC(=O)CCc1ccc(S(=O)(=O)N2CCOCC2)cc1)NCc1ccccc1	3	6.8*	i	i	i	i
CC(C)Cc1ccc(C(C)C(N)=NCCc2ccccc2)cc1 (configuration not stated)	-14	i	i	i	i	-7.1*
O=C(CCC(=O)OCC(=O)c1cccc([N+](=O)[O-])c1)Nc1ccccc1Cl	12	i	i	i	-7*	i
COc1cc(C=O)ccc1OCCSc1ccc(Cl)cc1	x	i	i	i	-5.4*	i
CC(OC(=O)C1CC1)C(=O)Nc1cc(C(F)(F)F)ccc1Cl (configuration not stated)	-2	i	i	i	i	i
COC(=O)c1cccc(NC(=O)c2cc3sccc3n2C)c1	3	i	i	i	i	i
CCOc1cc(C2NC(=O)NC(C)=C2C(=O)OCc2ccccc2)ccc1O (configuration not stated)	x	i	i	i	i	i
Clc1ccc(Sc2cc(Cl)c(-c3ccccc3)nn2)cc1	x	i	i	i	i	i
CCN(CCN(C)C)C(=O)c1ccc2c(c1NCCO)C(=O)c1ccccc1C2=O	22	i	i	i	i	i
CC1=NN(c2ccccc2)C(=O)C1C(=O)c1ccc(Cl)cc1 (configuration not stated)	x	i	i	32*	i	i
O=C(NCCCNCc1ccccc1)/C(=N\O)c1ccccc1	x	i	x	i	i	x
Cc1cc2cc(C(c3nnnn3C3CCCC3)N(Cc3cccnc3)Cc3ccco3)c(=O)[nH]c2cc1C (configuration not stated)	34	i	i	i	i	i
CCN(CC)c1ccc(/C=C(\C#N)C(=O)c2ccc(Br)cc2)cc1	-8	i	i	30*	i	i
CN1CCc2nc3ccc(Cl)cc3c(-c3ccccc3Cl)c2C1	-19	i	i	i	i	-8.6*
C#CC(=O)N(c1cc(OC)ccc1OC)C(C(=O)NC1CCCC1)c1cccs1 (configuration not stated)	x	i	i	i	i	i
Cc1nnc(SCC2=C(C(=O)O)N3C(=O)C(NC(=O)C(C)n4nc(C(F)(F)F)cc4C)C3SC2)s1 (configuration not stated)	4	i	i	i	i	i
CC(C)c1[nH]nc2c1C(Cc1ccccc1)C(C#N)=C(N)O2 (configuration not stated)	x	i	i	i	i	-7.6*
SMILES	Hep lipid drop	MrgX1 allo act	RGS4 inh	MrgX1 ag	MrgX1 antagonist	RGS4 pot
C/C(=N\NC(=O)CC(C)C)c1ccc(N2CCCCC2)cc1	10	i	i	i	i	i
Cc1nc(C2CCC3C4CCC5=CC(=O)CC[C@]5(C)C4CC[C@]23C)cs1 (some centres not stated)	-4	i	i	i	i	-10*
C=CCNC(=O)c1ccncc1	x	i	i	i	i	i
OCCOCCN1CCN(C2=Nc3ccccc3Sc3ccccc32)CC1	-12	i	i	i	i	i
COc1cc(/C=N/NC(=O)C(=O)N2CCCC2)ccc1O	2	i	i	i	-6.7*	i
OCCN(CC#CC(O)(c1ccccc1)c1cccc(F)c1)CCO (configuration not stated)	1	i	i	i	i	i
O=C(Cc1n[nH]c(=O)[nH]c1=O)N/N=C/CCc1ccccc1	-17	i	i	i	i	i
COc1ccc(-c2cc(C(=O)NNC(=S)NC(=O)c3c(-c4ccccc4)noc3C)[nH]n2)cc1	-18	i	i	i	i	i
CC(=O)Nc1ccc2c(c1)CN(c1cc(C)ccc1C)CO2	4	i	i	i	i	i
c1cn2c(NC3CCCCC3)c(-c3ccc(SC4CCCCC4)cc3)nc2cn1	x	i	i	i	i	i
COc1ccc(C(=O)NNC(=S)NC(=O)c2cc(-c3ccccc3)nc3ccccc23)cc1	x	i	i	i	-6.8*	i
Cc1ccc(N2C(=O)N(CC(=O)Nc3ccc(C)c(C)c3)C(=O)C2C)cc1 (configuration not stated)	x	i	i	i	i	i
COc1ccc(S(=O)(=O)n2nc(OC(=O)c3ccccc3)cc2N)cc1	x	i	i	i	i	i
CCNc1ccc(Br)cc(C(=O)/C=C/c2ccccc2Cl)c1=O	x	i	i	i	-6*	i
Cn1cccc1CC(=O)N/N=C/c1ccc([N+](=O)[O-])cc1	-5	7.6*	i	i	i	i
CCC[N+]1(CC#CC(O)(c2ccccc2)C2CCCCC2)CCCCC1 (configuration not stated)	6	i	i	i	i	-8.2*
COc1cccc(C(=O)OCC(=O)NCCCc2ccccc2)c1	x	i	i	i	i	i
Cc1ccc(S(=O)(=O)N(CC(=O)Nc2cccc(N(C)S(C)(=O)=O)c2)c2ccc(Cl)c(Cl)c2)cc1	-30	i	i	i	i	-11*
Cc1ccsc1/C=C/c1ccc2cccc(O)c2n1	-1	i	i	i	-5*	i
